High-throughput results (PubChem)
A selection: hits, their analogues and other compounds. The true share with any hit is near 0.86%.
MLL AF4-AF9 inh = inhibitors of AF4 peptide binding to AF9, primary screen, biochemical, AlphaScreen, biotin-AF4 peptide, FLAG-AF9, single point | hit rate 0.47% among 350,000 | inhibition, % at 10 µM | AID 651704, 2012;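 active = every replicate reaching a set inhibition limit, whatever the replicate mean, cut at about 25% in these data; inconclusive = mean inhibition reaches that limit but some replicates miss it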;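 also: 0% = plate neutral control median and 100% = total signal loss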
Target sequence (P42568 whole entry, looked up): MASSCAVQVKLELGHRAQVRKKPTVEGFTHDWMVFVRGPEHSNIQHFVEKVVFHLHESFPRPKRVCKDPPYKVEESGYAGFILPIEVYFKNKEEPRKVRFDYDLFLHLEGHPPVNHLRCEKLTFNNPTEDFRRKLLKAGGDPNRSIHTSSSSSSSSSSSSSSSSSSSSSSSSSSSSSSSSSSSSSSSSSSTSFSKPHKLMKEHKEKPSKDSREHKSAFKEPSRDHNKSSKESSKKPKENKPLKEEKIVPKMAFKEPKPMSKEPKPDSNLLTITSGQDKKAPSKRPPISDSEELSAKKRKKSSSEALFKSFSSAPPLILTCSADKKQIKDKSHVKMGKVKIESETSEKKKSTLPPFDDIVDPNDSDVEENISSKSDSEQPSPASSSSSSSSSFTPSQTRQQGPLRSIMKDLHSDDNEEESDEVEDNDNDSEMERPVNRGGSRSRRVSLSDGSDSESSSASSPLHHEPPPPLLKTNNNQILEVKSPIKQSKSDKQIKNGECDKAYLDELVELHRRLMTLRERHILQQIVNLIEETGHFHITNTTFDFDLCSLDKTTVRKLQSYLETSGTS
S100A4 inh HTS = inhibitors of S100A4-myosin IIA peptide binding, primary screen, biochemical, fluorescence polarization, TAMRA-MyoIIA peptide; Protein S100-A4 (Homo sapiens), P26447; inhibition, % at 10.7 µM; hit rate 0.14% among 360,000;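 active = mean inhibition of at least 70% across replicates, with every replicate also reaching that level; inconclusive = mean inhibition reaches 70% but some replicates fall short; inactive = mean inhibition below 70%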
Target sequence (P26447 whole entry, looked up): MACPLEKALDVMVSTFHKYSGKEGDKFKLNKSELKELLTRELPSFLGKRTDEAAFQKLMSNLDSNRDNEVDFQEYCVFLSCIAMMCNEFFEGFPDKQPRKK
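System – human S100A4 monomer protein, biochemical binding assay · Buffer or medium – Calcium-containing HEPES buffer, pH 7.2 · Timing – 5 min between mix addition and reading · Also added – TAMRA-labelled myosin IIA heavy-chain peptide probe, 5 nM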
Rtt109 HAT inh = inhibitors of C. albicans Rtt109/Vps75 HAT, primary screen, biochemical, ThioGlo CoA-SH fluorescence, plate reader | Histone acetyltransferase RTT109 (Candida albicans (strain SC5314 / ATCC MYA-2876)), … | purified Rtt109/Vps75, 4 h | inhibition, % at 34.9 µM | hit rate 0.16% among 330,000;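 active = inhibition of at least 50% in every replicate; inconclusive = best replicate reaches 50% inhibition but some replicates fall short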
miR122 inh = miR-122 Renilla sensor signal increase in Huh7, primary screen, miR-122 inhibitor project, cell-based, single point, plate reader; Huh7 miR-122 Renilla luciferase sensor, 48 h; neutral wells = 0, positive control = 100; activation (reporter increase), % at 12.5 µM; hit rate 0.3% among 340,000;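 active = mean replicate activation score at least 90 and every replicate individually at or above 90; inconclusive = only one of the two criteria met; inactive = neither criterion met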;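 also: higher luciferase means less miR-122 activity so hits act as miR-122 inhibitors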
ERAP1 inh = human ERAP1 aminopeptidase inhibitors, primary screen, biochemical, single point, plate reader | Endoplasmic reticulum aminopeptidase 1 (Homo sapiens), Q9NZ08 | recombinant ERAP1, Leu-AMC fluorescence, 60 min | inhibition, % at 10.7 µM | hit rate 0.15% among 340,000 | AID 652197, 2013;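 active = mean replicate inhibition of at least 30%, or all replicates individually reaching that 30% level; inactive = mean below 30% and not every replicate reaching it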;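 also: 0% = neutral control wells and 100% = L-leucinethiol positive control wells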
Numbers without * were called inactive; ? = inconclusive; . = no result shown; + = active, no number; [ ] = another dose, or the depositor's remark.

SMILES	MLL AF4-AF9 inh	S100A4 inh HTS	Rtt109 HAT inh	miR122 inh	ERAP1 inh
CC(=O)N1[C@@H]2c3ccc(-c4ccncc4)c(=O)n3C[C@H]1[C@H](CO)[C@H]2C(=O)NC1Cc2ccccc2C1	-9	-2	.	-3[16.7 µM]	-1
CCC[N+]1(CC#CC2(O)CCCCC2)CCOCC1	-2	5	9	.	85*
c1cc(-c2ccc(C3[C@H]4CNC[C@@H]3N4CC3CCCCC3)cc2)ccn1 (stereo partly specified)	29*	-5	.	.	-6
COc1ccc2c3c([nH]c2c1)[C@H](CO)N(C(=O)NC(C)C)CC31CN(Cc2ccccc2)C1	26*	-33	.	.	-7
C[C@@H]1CN([C@@H](C)CO)S(=O)(=O)c2ccc(-c3cncnc3)cc2O[C@H]1CN(C)CC1CC1	-1	-20	.	2[16.7 µM]	2
COc1ccc(NC2CCCN(Cc3cccc4cnccc34)C2)cc1 (stereo unspecified)	?	6	4	.	0
COc1ccc(CN(C)C[C@H]2OCCCC[C@@H](C)Oc3ccc(NC(=O)Nc4ccc5c(c4)OCO5)cc3C(=O)N([C@H](C)CO)C[C@H]2C)cc1	23	120*	.	-4[16.7 µM]	-3
COc1ccc(NC(=O)Nc2cccc3c2O[C@H](CN(C)Cc2ccc4c(c2)OCO4)[C@@H](C)CN([C@@H](C)CO)C3=O)cc1	-5	118*	.	?	3
c1cc(-c2ccc(C3[C@H]4CNC[C@@H]3N4CC3CCOCC3)cc2)ccn1 (stereo partly specified)	3	10	.	.	-4
O=C(CNC(=O)OCc1ccccc1)Nc1ccc(F)cc1	-7	6	-2	.	32*
CC(=O)C1=C(O)C(=O)N(Cc2ccco2)C1c1ccccc1F (stereo unspecified)	-5	-2	0	.	4
CCOC(=O)N1CCN(S(=O)(=O)c2ccc(C)c(C(=O)NC3CCCCC3)c2)CC1	-2	127*	-4	7	3
CCCCOc1ccccc1C1CC(=O)NC2=C1C(=O)CCC2 (stereo unspecified)	.	.	2	109*	.
C[C@@H]1CN([C@@H](C)CO)C(=O)c2cccc(NC(=O)c3ccncc3)c2O[C@@H]1CN(C)CC1CCCCC1	0	12	.	-1[16.7 µM]	1
COc1ccc2c3c(n(C)c2c1)[C@@H](CO)N(C(=O)C1CCC1)CC31CCN(Cc2cccc(F)c2)CC1	29*	-31	.	.	-1
O=C(CCc1ccc(S(=O)(=O)NCc2ccccc2)cc1)NCc1ccc2c(c1)OCO2	.	.	-2	7	.
Cc1ccc(Cl)cc1NC(=O)CCC(=O)O	-3	-5	-5	.	45*
CC(C)N=C(N)N=C(N)Nc1ccc(Cl)cc1	-5	5	-6	-15	2
CO[C@H]1CN(C)C(=O)c2cc(NS(=O)(=O)c3cn(C)cn3)ccc2OC[C@H](C)N(CC2CC2)C[C@@H]1C	-1	-1	.	.	-4
O=C(N/N=C/c1ccccc1)C(O)c1ccccc1 (stereo unspecified)	2	66	30	11	-1
N#C[C@H]1[C@@H](c2ccc(C#CC3CCCCC3)cc2)[C@H](CO)N1C(=O)Cc1ccccn1	4	-8	.	.	0
O=S(=O)(NCc1cccnc1)c1ccc(Cl)c2ccccc12	-1	0	4	175*	0
C[C@H](CO)N1C[C@H](C)[C@@H](CN(C)CC2CCCCC2)Oc2ccc(NS(=O)(=O)c3cn(C)cn3)cc2C1=O	-4	-2	.	3[16.7 µM]	-1
Nc1ccc(N=Nc2ccccc2)c(N)n1	34*	-10	6	-23	6
O=C(Cc1ccncc1)NCC[C@@H]1CC[C@H](NC(=O)C2CCOCC2)[C@H](CO)O1	0	7	.	.	0
SMILES	MLL AF4-AF9 inh	S100A4 inh HTS	Rtt109 HAT inh	miR122 inh	ERAP1 inh
COc1ccc2c3c([nH]c2c1)[C@H](CO)N(C(=O)Nc1ccc(F)cc1)CC31CN(Cc2ccc(F)cc2)C1	11	-6	.	.	1
CN(C)CCn1c(=O)n(Cc2ccccc2)c(=O)c2c3c(sc21)CCCCC3	26*	-3	6	20	-28
CCC1=NN(C(=O)c2ccccc2O)C(O)(c2ccccc2)C1 (stereo unspecified)	3	1	1	+	-3
Cc1nc2nc(SCC(=O)NCCCN3CCCCC3)nn2c(C)c1Cc1ccccc1	-1	-9	6	-22	0
CC(=O)CC[N+](C)(C)C	-13	2	-6	.	37*
O=C1ON=C(c2ccc(Cl)c([N+](=O)[O-])c2)/C1=C/c1cccc([N+](=O)[O-])c1O	-2	3	-3	.	99*
CCc1ccc(NC(=O)CN2CCc3ccccc3C2)cc1	.	.	8	265*	.
CCCNC(=O)N1CC2(CCN(C(=O)Cc3cccnc3)CC2)c2c([nH]c3cc(OC)ccc23)[C@H]1CO	0	1	.	.	-1
O=S(=O)(NCc1cccnc1)c1ccc(Cl)c(Cl)c1Cl	.	.	.	19	.
O=C(NCc1ccco1)c1ccc(N2CCCCC2)c([N+](=O)[O-])c1	.	.	3	0	.
CCCCCCCCCCOC(=O)Cn1c(COc2ccc(Cl)cc2)[n+](C)c2ccccc21	42*	-18	-4	.	35*
C[C@@H]1CN([C@H](C)CO)C(=O)c2cc(NC(=O)Nc3ccccc3)ccc2O[C@@H](C)CCCCO[C@@H]1CN(C)Cc1ccc(Cl)c(Cl)c1	1	22	.	-3[16.7 µM]	1
COc1ccc(NC(=O)N(C)C[C@@H]2OCCCC[C@H](C)Oc3ccc(NC(=O)NC(C)C)cc3C(=O)N([C@@H](C)CO)C[C@@H]2C)cc1	0	0	.	10[16.7 µM]	3
CCOc1cc(/C=C/c2cccc[n+]2C)ccc1OCC(=O)Nc1ccc(C)cc1	5	2	5	.	73*
NC(=O)c1cc(Cl)cn(-c2ccccc2)c1=O	50*	-8	3	-3	-2
